# Measured values from ChEMBL document CHEMBL3525971 (Drug Metab Dispos, 2011).
# Experiments:
# [1] = Terminal half life in castrated pig plasma withdrawn from hepatic vein at 0.8 mg/kg administered as intrajejunal dose by UPLC-tandem mass spectrometry; assay type: ADME, organism-based, Sus scrofa; design: dose 0.8 mg/kg; details: male, read-out: beta t1/2 (converted)
# Outline: (§1)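 Portal, hepatic and femoral vein plasma sampled over 6 h and assayed by UPLC-MS/MS. Tmax read directly from the profiles. Terminal t1/2 calculated as ln2/λz by non- or compartmental analysis; values below LLOQ after Cmax excluded.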
# [2] = Cmax in castrated pig plasma withdrawn from portal vein at 0.8 mg/kg administered as intrajejunal dose 20 mins after ketoconazole administration by UPLC-tandem mass spectrometry; assay type: ADME, organism-based, Sus scrofa; design: dose 0.8 mg/kg; details: male
# Outline: (§2)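 Where ketoconazole was co-dosed, it was given at 10 mg/kg at the same jejunal site 20 min before. Plasma protein-precipitated with acetonitrile and analysed by UPLC-MS/MS (finasteride-d9). AUC0-6h, Cmax and t1/2 (ln2/λz) were derived by non- or compartmental analysis.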
# [3] = Tmax in castrated pig plasma withdrawn from femoral vein at 0.8 mg/kg administered as intrajejunal dose by UPLC-tandem mass spectrometry; assay type: ADME, organism-based, Sus scrofa; design: dose 0.8 mg/kg; details: male; outline: as §1
# [4] = Terminal half life in castrated pig plasma withdrawn from femoral vein at 0.8 mg/kg administered as intrajejunal dose 20 mins after ketoconazole administration by UPLC-tandem mass spectrometry; assay type: ADME, organism-based, Sus scrofa; design: dose 0.8 mg/kg; details: male, read-out: beta t1/2 (converted); outline: as §1
# [5] = Biliary excretion in castrated pig assessed as unchanged drug level at 0.8 mg/kg administered as intrajejunal dose 20 mins after ketoconazole administration measured during 6 hrs sampling by UPLC-tandem mass spectrometry; assay type: ADME, organism-based, Sus scrofa, Bile; design: dose 0.8 mg/kg; details: in vivo, other
# [6] = AUC (0 to 6 hrs) in castrated pig plasma withdrawn from femoral vein at 0.8 mg/kg administered as intrajejunal dose by UPLC-tandem mass spectrometry; assay type: ADME, organism-based, Sus scrofa; design: time < 6 hr, dose 0.8 mg/kg; details: male; outline: as §2
# Sus scrofa [7] = assay: Absorption rate constant in castrated pig plasma withdrawn from femoral vein at 0.8 mg/kg administered as intrajejunal dose by UPLC-tandem mass spectrometry; assay type: ADME, organism-based; design: dose 0.8 mg/kg; details: in vivo, other
# [8] = Biliary excretion in castrated pig assessed as unchanged drug level at 0.8 mg/kg administered as intrajejunal dose measured during 6 hrs sampling by UPLC-tandem mass spectrometry; assay type: ADME, organism-based, Sus scrofa, Bile; design: dose 0.8 mg/kg; details: in vivo, other
# [9] = Cmax in castrated pig plasma withdrawn from femoral vein at 0.8 mg/kg administered as intrajejunal dose by UPLC-tandem mass spectrometry; assay type: ADME, organism-based, Sus scrofa; design: dose 0.8 mg/kg; details: male; outline: as §2
# [10] = AUC (0 to 6 hrs) in castrated pig plasma withdrawn from femoral vein at 0.8 mg/kg administered as intrajejunal dose 20 mins after ketoconazole administration by UPLC-tandem mass spectrometry; assay type: ADME, organism-based, Sus scrofa; design: time < 6 hr, dose 0.8 mg/kg; details: male; outline: as §2
# [11] = Cmax in castrated pig plasma withdrawn from portal vein at 0.8 mg/kg administered as intrajejunal dose by UPLC-tandem mass spectrometry; assay type: ADME, organism-based, Sus scrofa; design: dose 0.8 mg/kg; details: male; outline: as §2
# [12] = Fraction unbound in pig plasma; assay type: ADME, cell-free, Sus scrofa
# Outline: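 Femoral-vein plasma drawn at 30 and 300 min. […] Unbound and total plasma concentrations measured by HPLC-UV at 210 nm after precipitation and solid-phase extraction, with testosterone as internal standard. Calibration range 0.003-1 µM; fraction unbound taken as Cu/Cp.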
# [13] = AUC (0 to 6 hrs) in castrated pig plasma withdrawn from hepatic vein at 0.8 mg/kg administered as intrajejunal dose 20 mins after ketoconazole administration by UPLC-tandem mass spectrometry; assay type: ADME, organism-based, Sus scrofa; design: time < 6 hr, dose 0.8 mg/kg; details: male; outline: as §2
# [14] = Oral absorption in human; assay type: ADME, organism-based; details: in vivo
# [15] = Volume of distribution at steady state in castrated pig at 0.2 mg/kg, iv by UPLC-tandem mass spectrometry; assay type: ADME, organism-based, Sus scrofa; design: dose 0.2 mg/kg, route intravenous; details: male, in vivo, read-out: Vdss
# Outline: (§3)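 Femoral plasma assayed over 0-6 h by UPLC-MS/MS. CL calculated as dose/AUCVF,0-6h; Vss calculated as MRT × CL, with MRT = AUMC0-6h/AUC0-6h.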
# [16] = Cmax in castrated pig plasma withdrawn from hepatic vein at 0.8 mg/kg administered as intrajejunal dose 20 mins after ketoconazole administration by UPLC-tandem mass spectrometry; assay type: ADME, organism-based, Sus scrofa; design: dose 0.8 mg/kg; details: male; outline: as §2
# [17] = Ratio of AUC in bile to plasma withdrawn from portal vein in castrated pig at 0.8 mg/kg administered as intrajejunal dose by UPLC-tandem mass spectrometry; assay type: ADME, organism-based, Sus scrofa; design: dose 0.8 mg/kg; details: male, read-out: Ratio AUC
# Outline: (§4)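 Bile collected 0-6 h and weighed; portal and hepatic vein plasma sampled. UPLC-MS/MS quantification against finasteride-d9 in SRM mode. Bile/plasma AUC ratio calculated per vein.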
# [18] = Apparent half-life of the terminal disposition phase in castrated pig plasma withdrawn from portal vein at 0.2 mg/kg, iv by UPLC-tandem mass spectrometry; assay type: ADME, organism-based, Sus scrofa; design: dose 0.2 mg/kg, route intravenous; details: male, read-out: t1/2 lambda z (converted); outline: as §2
# [19] = Biliary excretion in castrated pig assessed as unchanged drug level at 0.2 mg/kg, iv measured during 6 hrs sampling by UPLC-tandem mass spectrometry; assay type: ADME, organism-based, Sus scrofa, Bile; design: dose 0.2 mg/kg, route intravenous; details: in vivo
# [20] = Apparent half-life of the terminal disposition phase in castrated pig plasma withdrawn from femoral vein at 0.2 mg/kg, iv by UPLC-tandem mass spectrometry; assay type: ADME, organism-based, Sus scrofa; design: dose 0.2 mg/kg, route intravenous; details: male, read-out: t1/2 lambda z (converted); outline: as §2
# Sus scrofa [21] = assay: Hepatic clearance in castrated pig at 0.8 mg/kg administered as intrajejunal dose 20 mins after ketoconazole administration by UPLC-tandem mass spectrometry; assay type: ADME, organism-based, Liver; design: dose 0.8 mg/kg; details: in vivo, other
# Outline: (§5)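 Portal and hepatic vein plasma measured 0-6 h by UPLC-MS/MS. Extraction ratio derived from portal versus hepatic concentrations or AUCs; CLH then obtained as EH × liver blood flow 52 ml/min/kg × measured blood/plasma ratio.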
# Plasma = assay: Drug metabolism in castrated pig plasma withdrawn from hepatic vein assessed as omega-hydroxy finasteride metabolite formation by UPLC-tandem mass spectrometry; assay type: ADME, cell-free, Sus scrofa
# Outline: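 Plasma sampled 0-6 h from portal, hepatic and femoral veins. Analysed by acetonitrile precipitation with finasteride-d9 internal standard, then UPLC-MS/MS in SRM mode, m/z 389.41 → 271.94 for the ω-hydroxy metabolite.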
# [22] = AUC (0 to 6 hrs) in castrated pig plasma withdrawn from portal vein at 0.8 mg/kg administered as intrajejunal dose 20 mins after ketoconazole administration by UPLC-tandem mass spectrometry; assay type: ADME, organism-based, Sus scrofa; design: time < 6 hr, dose 0.8 mg/kg; details: male; outline: as §2
# [23] = AUC (0 to 6 hrs) in castrated pig plasma withdrawn from portal vein at 0.2 mg/kg, iv by UPLC-tandem mass spectrometry; assay type: ADME, organism-based, Sus scrofa; design: time < 6 hr, dose 0.2 mg/kg, route intravenous; details: male; outline: as §2
# [24] = AUC (0 to 6 hrs) in castrated pig plasma withdrawn from hepatic vein at 0.2 mg/kg, iv by UPLC-tandem mass spectrometry; assay type: ADME, organism-based, Sus scrofa; design: time < 6 hr, dose 0.2 mg/kg, route intravenous; details: male; outline: as §2
# [25] = Tmax in castrated pig plasma withdrawn from portal vein at 0.8 mg/kg administered as intrajejunal dose by UPLC-tandem mass spectrometry; assay type: ADME, organism-based, Sus scrofa; design: dose 0.8 mg/kg; details: male; outline: as §1
# [26] = Ratio of AUC in bile to plasma withdrawn from portal vein in castrated pig at 0.8 mg/kg administered as intrajejunal dose 20 mins after ketoconazole administration by UPLC-tandem mass spectrometry; assay type: ADME, organism-based, Sus scrofa; design: dose 0.8 mg/kg; details: male, read-out: Ratio AUC; outline: as §4
# [27] = Total plasma clearance in castrated pig at 0.2 mg/kg, iv by UPLC-tandem mass spectrometry; assay type: ADME, organism-based, Sus scrofa; design: dose 0.2 mg/kg, route intravenous; details: male; outline: as §3
# [28] = Apparent biliary clearance in castrated pig at 0.8 mg/kg administered as intrajejunal dose 20 mins after ketoconazole administration by UPLC-tandem mass spectrometry; assay type: ADME, organism-based, Sus scrofa, Bile; design: dose 0.8 mg/kg; details: in vivo, other
# [29] = AUC (0 to 6 hrs) in castrated pig plasma withdrawn from femoral vein at 0.2 mg/kg, iv by UPLC-tandem mass spectrometry; assay type: ADME, organism-based, Sus scrofa; design: time < 6 hr, dose 0.2 mg/kg, route intravenous; details: male; outline: as §2
# Sus scrofa [30] = assay: Hepatic clearance in castrated pig at 0.8 mg/kg, administered as intrajejunal dose by UPLC-tandem mass spectrometry; assay type: ADME, organism-based, Liver; design: dose 0.8 mg/kg; details: in vivo, other; outline: as §5
# [31] = Terminal half life in castrated pig plasma withdrawn from femoral vein at 0.8 mg/kg administered as intrajejunal dose by UPLC-tandem mass spectrometry; assay type: ADME, organism-based, Sus scrofa; design: dose 0.8 mg/kg; details: male, read-out: beta t1/2 (converted); outline: as §1
# [32] = Cmax in castrated pig plasma withdrawn from femoral vein at 0.8 mg/kg administered as intrajejunal dose 20 mins after ketoconazole administration by UPLC-tandem mass spectrometry; assay type: ADME, organism-based, Sus scrofa; design: dose 0.8 mg/kg; details: male; outline: as §2
smiles,measurement,setting,value
CC(C)(C)NC(=O)[C@H]1CC[C@H]2[C@@H]3CC[C@H]4NC(=O)C=C[C@]4(C)[C@H]3CC[C@]12C [FINASTERIDE],half-life,[1],1.7 h
same,Cmax,[2],3100 nM
same,Tmax,[3],0.9 h
same,half-life,[4],4 h
same,Ae,[5],0.09 µmol
same,AUC(0-t) at 6 h,[6],1.7 µM·h
same,ka,Sus scrofa [7],6 h⁻¹
same,Ae,[8],0.03 µmol
same,Cmax,[9],600 nM
same,AUC(0-t) at 6 h,[10],4.4 µM·h
same,Cmax,[11],2600 nM
same,fraction unbound,[12],0.17
same,AUC(0-t) at 6 h,[13],4.1 µM·h
same,Fa,[14],> 85%
same,Vd,[15],0.99 L/kg
same,Cmax,[16],1400 nM
same,Kp,[17],0.9
same,half-life,[18],2.6 h
same,Ae,[19],0.032 µmol
same,half-life,[20],3.4 h
same,CLH,Sus scrofa [21],18 mL/min/kg
same,Drug metabolism,Plasma,metabolite_not_detected
same,AUC(0-t) at 6 h,[22],6.3 µM·h
same,AUC(0-t) at 6 h,[23],1.2 µM·h
same,AUC(0-t) at 6 h,[24],0.9 µM·h
same,Tmax,[25],0.3 h
same,Kp at 20 min,[26],0.7
same,clearance,[27],7 mL/min/kg
same,CL(app),[28],0.01 mL/min/kg
same,AUC(0-t) at 6 h,[29],1.2 µM·h
same,CLH,Sus scrofa [30],25 mL/min/kg
same,half-life,[31],1.6 h
same,Cmax,[32],1200 nM
